Only some compounds are listed: those with a hit (about 1.1% of all), similar ones and a draw of the others.
CAL PDZ FP-1 – human CAL PDZ-peptide interaction inhibition; hit rate 0.02% among 330,000; Q9HD26; inhibition, % at 20 µM; purified CAL PDZ, TMR-peptide fluorescence polarization, 1 h;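 active = highest replicate inhibition of at least 40%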
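Test system: purified CerCALP PDZ construct; Compound dosing: one concentration, 20 µM compound; Also added: TMR-labelled reporter peptide T*-PRC34 bound in PDZ groove; Read-out: inhibition from polarization loss; Controls: unlabelled peptide and DMSO controls; Signal: FP readout, S and P plane fluorescence; Incubation: 1 h at RT.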
miR-122 sensor – miR-122 inhibition in Huh7 cells. Huh7 miR-122 Renilla luciferase sensor, 48 h; neutral wells = 0, positive control = 100. activation (reporter increase), % at 12.5 µM. hit rate 0.3% among 340,000. AID 602342;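 active = mean replicate activation score at least 90 and every replicate individually at or above 90; inconclusive = only one of the two criteria met; inactive = neither criterion met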;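 note: higher luciferase means less miR-122 activity so hits act as miR-122 inhibitors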
CAL PDZ FP-2 – blocks peptide binding to the human CAL PDZ domain; purified CAL PDZ, TMR-peptide fluorescence polarization, 1 h; inhibition, % at 24.9 µM; Q9HD26; hit rate 0.92% among 300,000; AID 602252;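 active = mean inhibition of at least 30% with at least half of replicates also reaching 30%; inconclusive = no clear call, values can overlap the other calls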
Cneo AK release – causes C. neoformans cell lysis | hit rate 0.2% among 360,000 | adenylate kinase release luminescence, 4 h; normalised: neutral wells 0, clomiphene wells 100 | lysis activity, % at 15 µM | AID 651654;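 active = mean lysis activity across replicates of at least 80%, whatever share of replicates individually reach that level; inactive = mean lysis activity below 80%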
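Material – Cryptococcus neoformans yeast cells · Quantity – 5 × 10^6 yeast cells/mL · Buffer or medium – YPD medium · Compound – single dose · Timing – 4 h static compound exposure, 37 °C, read 1 h post-reagent · Signal – adenylate kinase release luminescence · Read-out basis – lysis from increased AK signal · Benchmarks – Clomiphene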
PglD inh – inhibitors of Campylobacter jejuni PglD acetyltransferase; purified PglD enzyme, DTNB colorimetric CoA detection; inhibition, % at 12.5 µM; hit rate 0.098% among 360,000; in the data active = inhibition above about 16%, passing the limit was not always enough; inconclusive = no clear call, values can overlap the other calls
PglD confirm – confirmation of Campylobacter jejuni PglD acetyltransferase inhibitors | shares compounds with PglD inh | Purified C. jejuni PglD, DTNB absorbance 412 nm | inhibition, % at 20 µM | 320 tested, under 10 active | AID 743156;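 active = mean inhibition across replicates of at least 20% with every single replicate also at 20% or more; inconclusive = mean inhibition at least 20% but some replicate falls below 20%; inactive = mean inhibition under 20% and not all replicates reach it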;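 note: initial rate of CoA release by acetyl transfer from AcCoA to the UDP-4-amino sugar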
Of the large screens only hits and unclear results are named; the others gave an inactive call (follow-up assays come after a bar, where shown); [ ] = dose if it differs, or a comment.

CCCn1nnnc1NC(=O)c1ccc(C)cc1Cl	none
Cn1nnnc1SCCNS(=O)(=O)c1ccccc1	PglD inh 22 | PglD confirm inconclusive
CO[C@@H](CN(C)C(=O)c1cnccn1)[C@@H](C)CN([C@H](C)CO)S(=O)(=O)c1ccccc1	none (no result: CAL PDZ FP-1, miR-122 sensor, CAL PDZ FP-2)
COc1cc2c(cc1OC)C(c1cc3cc4c(cc3[nH]c1=O)OCO4)N(C(=O)C1CC1)CC2 (stereo unspecified)	none
CC(=O)c1ccc(OCc2cc(C(=O)N3CCN(c4ccccc4)CC3C)no2)cc1 (stereo unspecified)	none
COc1ccc(OC)c(C(=O)CN2CCN(S(=O)(=O)c3ccc(Br)cc3)CC2)c1	PglD inh 21 | PglD confirm inactive
O=C(Nc1ccccn1)C1CCN(S(=O)(=O)c2ccc(Cl)cc2)CC1	none (no result: CAL PDZ FP-2, Cneo AK release, PglD inh)
Cc1ccc2oc(=O)c(/C=C(\O)CC(C)C)nc2c1	PglD inh 21 | PglD confirm inactive
O=C(CSc1nc2c(sc3ccccc32)c(=O)n1Cc1ccco1)NCC1CCCO1 (stereo unspecified)	none
O=C(COC(=O)c1cc(=O)c2ccccc2o1)NCc1ccc(Cl)cc1	none (no result: CAL PDZ FP-1, CAL PDZ FP-2)
CC1=C(C(=O)OCc2ccccc2)C(/C=C/c2ccccc2)NC(=S)N1 (stereo unspecified)	PglD inh 21 | PglD confirm inactive
COc1ccc(C(CCN2CCN(c3ccccc3)CC2)c2c(O)cc(OC)cc2OC)cc1 (stereo unspecified)	none
COCC(=O)NCCNc1nc2ccc(C)cc2cc1C	PglD inh 41 | PglD confirm inactive
CC1Cc2ccccc2N1C(=O)c1ccc(N2CCCC2)c([N+](=O)[O-])c1 (stereo unspecified)	PglD inh 22 | PglD confirm inactive
C/C(Cc1ccccc1)=N\NC(=O)CNC(=O)c1ccc(Cl)cc1	none (no result: CAL PDZ FP-2)
c1ccc(CCNc2nc3ccccc3n3nnnc23)cc1	PglD inh 25 | PglD confirm inactive
Cn1cnc(S(=O)(=O)N[C@@H]2CC[C@@H](CC(=O)Nc3ccccc3)O[C@@H]2CO)c1	none (no result: CAL PDZ FP-1, miR-122 sensor, CAL PDZ FP-2)
CCCC/C(O)=C1\C(=O)CCCC1=NCCc1c(C)[nH]c2ccc(OC)cc12	PglD inh 20 | PglD confirm inactive
COC(=O)c1cc(S(=O)(=O)N2CCCCC2C)c[nH]1 (stereo unspecified)	none (no result: miR-122 sensor)
CCOc1ccc(-c2nnc(-c3cccs3)o2)cc1	PglD inh 27 | PglD confirm inactive
COC(=O)c1c(C)nc2c(c(SC)nn2-c2ccccc2)c1N	none (no result: miR-122 sensor)
CNC(=O)C[C@@H]1CC[C@H]2[C@H](COc3ccc(NC(=O)Nc4cccc(C)c4)cc3C(=O)N2C)O1	none (no result: CAL PDZ FP-1, CAL PDZ FP-2)
C[C@H]1CN([C@@H](C)CO)C(=O)c2cc(NS(=O)(=O)c3ccccc3)ccc2O[C@H]1CN(C)C(=O)NC1CCCCC1	none (no result: CAL PDZ FP-1, CAL PDZ FP-2)
COc1ccc(S(=O)(=O)N2CCOCC2)cc1NC(=O)Cc1c(Cl)cccc1Cl	none
C[C@H]1CN([C@@H](C)CO)C(=O)c2cccc(NS(=O)(=O)c3ccc(Cl)cc3)c2O[C@@H]1CN(C)Cc1ccc(C(F)(F)F)cc1	none (no result: CAL PDZ FP-1, CAL PDZ FP-2)
CC=Cc1ccc2n(c1=O)C[C@H]1[C@H](CO)[C@@H](C(=O)N3CCOCC3)N(CC3CC3)[C@@H]21 (mixture of isomers)	Cneo AK release 84 (no result: CAL PDZ FP-1, miR-122 sensor, CAL PDZ FP-2)
C[C@@H]1CN([C@H](C)CO)C(=O)c2cc(N(C)C)ccc2O[C@H]1CN(C)Cc1ccc(C(=O)O)cc1	none (no result: CAL PDZ FP-1, CAL PDZ FP-2)
CCOC(=O)c1[nH]c(C)c(C)c1C	PglD inh 25 | PglD confirm inactive
CC1CCCN(S(=O)(=O)c2ccc(Cl)s2)C1 (stereo unspecified)	PglD inh 26 (no result: CAL PDZ FP-2) | PglD confirm inactive
Cc1sc(NC(=O)CS(=O)(=O)c2ccccc2)c(C#N)c1C	none
C[C@H](CO)N1C[C@H](C)[C@@H](CN(C)Cc2ccc3c(c2)OCO3)Oc2ccc(NS(=O)(=O)c3cn(C)cn3)cc2C1=O	none (no result: CAL PDZ FP-1, CAL PDZ FP-2)
COCCNC(=O)CCCC(=O)NCCOC	PglD inh 35 | PglD confirm inactive
O=C(c1cccnc1)N1C[C@@H]2[C@H](c3ccccc31)[C@@H](CO)N2C(=O)Nc1ccccc1	none (no result: CAL PDZ FP-1, CAL PDZ FP-2)
C=CCNC(=S)NNC(=O)c1cccn(Cc2cccc(Cl)c2)c1=O	none (no result: CAL PDZ FP-2)
O=C(NC[C@H]1N[C@H](CO)[C@@H]1c1ccccc1)C1CCCC1	miR-122 sensor 125[16.7 µM] (no result: CAL PDZ FP-1, CAL PDZ FP-2)
COc1ccc(N2CCN(CCC(O)c3ccc4ccccc4c3)CC2)cc1 (stereo unspecified)	PglD inh 29 | PglD confirm inactive
CC1CCC2(CC1)NC(=O)N(CC(=O)NCc1ccc(Cl)cc1)C2=O (stereo unspecified)	PglD inh 21 | PglD confirm inactive
C[C@@H]1CCCCO[C@H](CN(C)C(=O)c2ccncc2)[C@@H](C)CN([C@@H](C)CO)C(=O)c2cc(NC(=O)Cc3ccccc3)ccc2O1	none (no result: CAL PDZ FP-1, CAL PDZ FP-2)
CS(=O)(=O)N(CC(=O)NCCSc1ccccn1)c1cccc2ccccc12	PglD inh 20 | PglD confirm inactive
COc1ccc(-c2cnnc(N/N=C/c3ccc(O)c(OC)c3)n2)cc1	PglD inh 26 | PglD confirm inactive
COC(=O)c1c(C(=O)OC)c(C)n(Cc2cccnc2)c1C	PglD inh 31 | PglD confirm inactive
COc1cc(NC(=O)COC(=O)CSc2ccccc2F)c(C)cc1[N+](=O)[O-]	none (no result: miR-122 sensor, Cneo AK release, PglD inh)
CNC[C@@H]1Oc2ccc(NC(=O)Nc3ccc(F)cc3)cc2C(=O)N([C@H](C)CO)C[C@@H]1C	none (no result: CAL PDZ FP-1, CAL PDZ FP-2)
CCOC(=O)c1[nH]c(C)c(C(=O)OC)c1C	none (no result: miR-122 sensor, Cneo AK release, PglD inh)
Cc1ccc(O)c(NC(=O)CN(C)S(=O)(=O)c2ccc(Cl)cc2)c1	PglD inh 30 | PglD confirm inactive
O=S(=O)(NCC1CN(S(=O)(=O)c2c(F)cccc2F)C1)c1ccc2c(c1)OCCO2	none
COCCNC(=O)Cc1ccc(F)cc1	none (no result: miR-122 sensor, Cneo AK release, PglD inh)
CCn1cc(/C=N\NC(=O)c2ccc3c(c2)c(C)c(C)n3Cc2ccccc2)c(C)n1	PglD inh 32 | PglD confirm inactive
C=CCOC(=O)C1=C(C)NC(=S)NC1/C=C/c1ccccc1 (stereo unspecified)	none
COc1cc(NC(=O)COC(=O)CSc2cc(C)ccc2C)c(C)cc1[N+](=O)[O-]	PglD inh 22 | PglD confirm inactive
CCSC1=NCN(CCCC(=O)O)CN1	PglD inh 20 | PglD confirm inactive
COc1cc(C(O)c2nc(-c3ccc(C)c(C)c3)cs2)ccc1F (stereo unspecified)	PglD inh 25 (no result: CAL PDZ FP-1, CAL PDZ FP-2) | PglD confirm inactive
CCOC(=O)C1CCN(S(=O)(=O)c2ccc3c(c2)CC(=O)N3C)CC1	PglD inh 41 | PglD confirm inactive
CC1Oc2ccccc2N(CC(=O)N2CCCCC2)C1=O (stereo unspecified)	PglD inh 25 (no result: CAL PDZ FP-2) | PglD confirm inconclusive
Cc1ccccc1-c1ccc([C@@H]2[C@@H](CO)N3CCCCN(C(=O)CN4CCOCC4)C[C@@H]23)cc1	none (no result: CAL PDZ FP-1, CAL PDZ FP-2)
CCn1c(=O)c2c(nc3n2CCN3c2ccccc2)n(C)c1=O	none

Screening data (PubChem)
